The record followed here is ChEMBL document CHEMBL4340510, “Design, synthesis, and biological evaluation of truncated deguelin derivatives as Hsp90 inhibitors” (Eur J Med Chem, 2019).

The subject of assay [1] is MCF7. As to the kind of experiment: Cell cycle arrest in human MCF7 cells assessed as accumulation at G1 phase at 1 uM after 48 hrs by propidium iodide staining-based flow cytometry (reference value: 60.61%). In kind it is functional. The method in brief: (§1)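 5×10^4 cells are seeded, incubated overnight, then treated 48 h. Cells are washed in cold PBS and fixed in 70% ethanol at −20 °C for 12 h. They are then stained with 100 µg/mL RNase plus 50 µg/mL PI in PBS, 37 °C for 30 min. DNA content is measured by flow cytometry.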
On the technique in general: In flow cytometry, cells or beads pass a laser one at a time.

Assay [2] concerns MCF7. As to the kind of experiment: Cell cycle arrest in human MCF7 cells assessed as accumulation at G2 phase at 4 uM after 48 hrs by propidium iodide staining-based flow cytometry (reference value: […]).
Assay [3] addresses T1, Heat shock protein HSP90 (Homo sapiens) (UniProt P07900+P08238). Nature of the assay: Inhibition of HSP90 in human MCF7 cells assessed as down regulation of survivin expression after 48 hrs by Western blot analysis. Type of assay: cell-based. The method in brief: (§2)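 Cells are treated 48 h and washed twice in ice-cold PBS. They are lysed on ice for 20 min and spun at 13,000 g, 4 °C. 20 μg protein is run on 8-12% SDS-PAGE and transferred to PVDF. Membranes are probed overnight at 4 °C with primary antibodies (Bcl-xL, cleaved caspase-3, mTOR/p-mTOR, MAPK/p-MAPK, Akt/p-Akt, HIF-1α, survivin; β-actin/GAPDH loading). HRP secondary and chemiluminescence detection follow.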
In general terms: A western blot detects proteins with antibodies after separation by electrophoresis.

Assay [4] deals with MCF7. As to the kind of experiment: Antiinvasive activity in human MCF7 cells after 24 hrs by crystal violet dye-based transwell matrix penetration assay. Type of assay: functional, cell-based. The method in brief:
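Matrigel-coated transwell invasion chambers, 1×10^4 cells seeded in the upper chamber, 37 °C for 24 h. Non-invaded cells are swabbed off. Invaded cells on the underside are fixed in 1% paraformaldehyde, stained with crystal violet and counted in ten random 200× fields per well. Result is the mean cells per field, from three independent experiments.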

The subject of assay [5] is MCF7. As to the kind of experiment: Antiproliferative activity against human MCF7 cells after 72 hrs by MTT assay. The following applies: MCF7, 72 h. Type of assay: functional, cell-based. The method in brief: (§3)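 Cells in RPMI 1640 are seeded at 4,000 cells/well and held 24 h at 37 °C, 5% CO2. Medium is replaced with compound-containing medium (DMSO ≤0.25%) for 72 h at 37 °C. MTT read-out by absorbance at 570 nm. Quadruplicate wells, repeated three times; values are means of three independent experiments.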
(In general: Formazan colour is commonly taken as a measure of viable cells.)

Assay [6] relates to NCI-H1299. As to the kind of experiment: Antiproliferative activity against human NCI-H1299 cells assessed as inhibition of cell growth at 10 uM after 72 hrs by MTT assay relative to control. The following applies: NCI-H1299, 72 h, read-out: GI. In kind it is functional. An outline of the steps:
as §3

For assay [7], the system named is NCI-H1299. As to the kind of experiment: Antiproliferative activity against human NCI-H1299 cells assessed as inhibition of cell growth at 1 uM after 72 hrs by MTT assay relative to control. Type of assay: functional. The settings on record: NCI-H1299, 72 h, read-out: GI. The method in brief:
as §3

The target of assay [8] is T1, Heat shock protein HSP90 (Homo sapiens). Nature of the assay: Induction of HSP90-mediated AKT degradation in human MCF7 cells assessed as increase in ubiquitinated AKT expression at 4 uM by coimmunoprecipitation-based Western blot assay. In kind it is cell-based.
The test system of assay [9] is MCF7. Nature of the assay: Cell cycle arrest in human MCF7 cells assessed as accumulation at G2 phase at 1 uM after 48 hrs by propidium iodide staining-based flow cytometry (reference value: 22.74%). In kind it is functional. The method in brief:
as §1

The test system of assay [10] is MCF7. As to the kind of experiment: Cell cycle arrest in human MCF7 cells assessed as accumulation at G1 phase at 2 uM after 48 hrs by propidium iodide staining-based flow cytometry (reference value: 60.61%). In kind it is functional. The method in brief:
as §1

For assay [11], the target named is T1, Heat shock protein HSP90 (Homo sapiens). As to the kind of experiment: Inhibition of monoclonal antibody binding to HSP90 (unknown origin) by immunoprecipitation-based Western blot analysis. Type of assay: protein assay.
Assay [12] has the same target. Nature of the assay: Inhibition of HSP90 in human MCF7 cells assessed as decrease in phosphorylation of mTOR after 48 hrs by Western blot analysis. Type of assay: cell-based. An outline of the steps:
as §2

Assay [13] relates to NCI-H1299. As to the kind of experiment: Antiproliferative activity against human NCI-H1299 cells after 72 hrs by MTT assay. In kind it is functional, cell-based. The settings on record: NCI-H1299, 72 h. The method in brief: as §3
Assay [14] concerns MCF7. Nature of the assay: Induction of apoptosis in human MCF7 cells assessed as increase in late apoptotic cells at 0.5 to 4 uM after 36 hrs by Annexin V-FITC/propidium iodide double staining-based flow cytometry relative to control. In kind it is functional. An outline of the steps:
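Cells (1×10^5/well) are cultured 24 h, then treated in triplicate for 36 h at 0.5, 1.0, 2.0 or 4.0 μM. Vehicle is 1‰ DMSO in complete medium. Cells are stained with FITC-Annexin V and PI for 15 min in the dark and analysed by flow cytometry. Mean±SD of three independent experiments.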

Assay [15] relates to MCF7. As to the kind of experiment: Induction of apoptosis in human MCF7 cells assessed as rounding of nuclei at 0.5 to 4 uM after 36 hrs by hoechst 33258 staining-based fluorescence microscopy. In kind it is functional, cell-based. The method in brief: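 Approximately 5×10^4 cells per well are exposed to 0, 0.5, 1.0, 2.0 or 4.0 μM for 36 h. Cells are PBS-washed and fixed in 4% paraformaldehyde for 30 min. They are stained with 20 μg/ml Hoechst 33258 for 15 min at room temperature in the dark, and nuclear morphology is examined by fluorescence microscopy.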

Assay [16] concerns MCF7. Nature of the assay: Potency index, ratio of deguelin IC50 to test compound IC50 for human MCF7 cells. In kind it is functional. An outline of the steps: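 MTT assay on MCF-7 cells. Cells were seeded at 4,000/well and pre-incubated 24 h at 37 °C in humidified 5% CO2, then exposed to a range of compound concentrations for 72 h, with DMSO at no more than 0.25%. Absorbance was read at 570 nm, in quadruplicate, repeated three times. The IC50 for each test compound and for deguelin is the mean of three independent experiments, and the index is the deguelin IC50 divided by the compound IC50.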

The target of assay [17] is Heat shock protein HSP 90-alpha (Homo sapiens, UniProt P07900). Nature of the assay: Inhibition of FITC-geldanamycin binding to recombinant human full-length C-terminal His-tagged HSP90alpha […] (1 to 732 residues) expressed in Escherichia coli after 1 hr by fluorescence polarization assay.

Active and inactive are the calls of the source. The calls are words filed in the database; no cut-off is given here.

As usually defined, the IC50 is the point on the concentration scale where inhibition reaches its midpoint. Consider `COc1cc(OC)c(OC)cc1CC(=O)c1ccc2c(c1OC)C=CC(C)(C)O2`, for which the Activity in assay [1] was 55.26%; in assay [2], 29.58%; in assay [4], “Dose-dependent effect”; in assay [9], 21.55%; in [10] it was 46.21%; in assay [14] it was 13.6 - 71.8%. Further, the inhibition result in assay [3], in assay [11] and in assay [12] was “Dose-dependent effect” throughout. For the same molecule, the IC50 in [5] worked out at 2.51 µM; in assay [13], 3.4 µM; in assay [17], 0.06 µM. Moreover, the inhibition of growth at 10 µM in assay [6] was 72.1%. For the same molecule, the inhibition of growth at 1 µM in assay [7] was 40.3%. Moreover, the result in assay [8] and in assay [15] was Active. Also, in assay [16], the “Ratio IC50” value came to 3.
